Measured values from ChEMBL document CHEMBL2380298, “Synthesis and antimicrobial activity of novel amphiphilic aromatic amino alcohols” (2013).
In brackets after ≈: the same amount, converted by molar mass.

Legend:
Assay type in all cases: functional
[1] = test system: Staphylococcus epidermidis; assay: Antimicrobial activity against Staphylococcus epidermidis ATCC 12228 by broth dilution method; settings: for MIC: Staphylococcus epidermidis, ATCC 12228
Staphylococcus aureus [2] = assay: Antimicrobial activity against Staphylococcus aureus ATCC 29213 by broth dilution method; settings: Staphylococcus aureus, ATCC 29213
Staphylococcus aureus [3] = assay: Bactericidal activity against methicillin-resistant Staphylococcus aureus clinical isolate 264 after 24 hrs; settings: isolate 264, 24 h
Outline: (§1)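 Bactericidal concentration: 0.1 ml from wells at the MIC dilution and the dilutions on either side was streaked onto tryptic soy agar and incubated 24 h. It was taken as the lowest drug concentration giving no growth (100% killing).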

Staphylococcus aureus [4] = assay: Bactericidal activity against methicillin-resistant Staphylococcus aureus clinical isolate 260 after 24 hrs; settings: isolate 260, 24 h; outline: as §1
Staphylococcus aureus [5] = assay: Bactericidal activity against methicillin-resistant Staphylococcus aureus clinical isolate 259 after 24 hrs; settings: isolate 259, 24 h; outline: as §1
Staphylococcus aureus [6] = assay: Bactericidal activity against methicillin-resistant Staphylococcus aureus clinical isolate 257 after 24 hrs; settings: isolate 257, 24 h; outline: as §1
Staphylococcus aureus [7] = assay: Bactericidal activity against methicillin-resistant Staphylococcus aureus clinical isolate 255 after 24 hrs; settings: isolate 255, 24 h; outline: as §1
Staphylococcus aureus [8] = assay: Bactericidal activity against methicillin-resistant Staphylococcus aureus clinical isolate 238 after 24 hrs; settings: isolate 238, 24 h; outline: as §1
Staphylococcus aureus [9] = assay: Bactericidal activity against methicillin-resistant Staphylococcus aureus clinical isolate 237 after 24 hrs; settings: isolate 237, 24 h; outline: as §1
Staphylococcus aureus [10] = assay: Bactericidal activity against methicillin-resistant Staphylococcus aureus clinical isolate 236 after 24 hrs; settings: isolate 236, 24 h; outline: as §1
Staphylococcus aureus [11] = assay: Bactericidal activity against methicillin-resistant Staphylococcus aureus clinical isolate 235 after 24 hrs; settings: isolate 235, 24 h; outline: as §1
Staphylococcus aureus [12] = assay: Bactericidal activity against methicillin-resistant Staphylococcus aureus clinical isolate 232 after 24 hrs; settings: isolate 232, 24 h; outline: as §1
Staphylococcus aureus [13] = assay: Bactericidal activity against methicillin-resistant Staphylococcus aureus clinical isolate 231 after 24 hrs; settings: isolate 231, 24 h; outline: as §1
Staphylococcus aureus [14] = assay: Bactericidal activity against methicillin-resistant Staphylococcus aureus clinical isolate 212 after 24 hrs; settings: isolate 212, 24 h; outline: as §1
Staphylococcus aureus [15] = assay: Bactericidal activity against methicillin-resistant Staphylococcus aureus clinical isolate 176 after 24 hrs; settings: isolate 176, 24 h; outline: as §1
[16] = test system: Staphylococcus epidermidis; assay: Bactericidal activity against Staphylococcus epidermidis ATCC 12228 after 24 hrs; settings: ATCC 12228, 24 h
Outline: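 MBC: after MIC determination, 0.1 ml from the MIC well and from two dilutions either side streaked on tryptic soy agar, incubated 24 h; MBC taken as lowest concentration giving no growth (100% kill).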

Staphylococcus aureus [17] = assay: Bactericidal activity against Staphylococcus aureus ATCC 29213 after 24 hrs; settings: ATCC 29213, 24 h; outline: as §1
Candida parapsilosis = assay: Antimicrobial activity against Candida parapsilosis ATCC 90030 by broth dilution method; settings: Lodderomyces parapsilosis
Nakaseomyces glabratus = assay: Antimicrobial activity against Candida glabrata ATCC 18804 by broth dilution method
Candida albicans = assay: Antimicrobial activity against Candida albicans ATCC 22019 by broth dilution method
Candida tropicalis = assay: Antimicrobial activity against Candida tropicalis ATCC 750 by broth dilution method
Staphylococcus aureus [18] = assay: Antimicrobial activity against methicillin-resistant Staphylococcus aureus clinical isolate by broth dilution method
Staphylococcus aureus [19] = assay: Antimicrobial activity against methicillin-resistant Staphylococcus aureus clinical isolate 264 by broth dilution method
Staphylococcus aureus [20] = assay: Antimicrobial activity against methicillin-resistant Staphylococcus aureus clinical isolate 260 by broth dilution method
Staphylococcus aureus [21] = assay: Antimicrobial activity against methicillin-resistant Staphylococcus aureus clinical isolate 257 by broth dilution method
Staphylococcus aureus [22] = assay: Antimicrobial activity against methicillin-resistant Staphylococcus aureus clinical isolate 259 by broth dilution method
Staphylococcus aureus [23] = assay: Antimicrobial activity against methicillin-resistant Staphylococcus aureus clinical isolate 238 by broth dilution method
Staphylococcus aureus [24] = assay: Antimicrobial activity against methicillin-resistant Staphylococcus aureus clinical isolate 255 by broth dilution method
Staphylococcus aureus [25] = assay: Antimicrobial activity against methicillin-resistant Staphylococcus aureus clinical isolate 237 by broth dilution method
Staphylococcus aureus [26] = assay: Antimicrobial activity against methicillin-resistant Staphylococcus aureus clinical isolate 236 by broth dilution method
Staphylococcus aureus [27] = assay: Antimicrobial activity against methicillin-resistant Staphylococcus aureus clinical isolate 235 by broth dilution method
Staphylococcus aureus [28] = assay: Antimicrobial activity against methicillin-resistant Staphylococcus aureus clinical isolate 232 by broth dilution method
Staphylococcus aureus [29] = assay: Antimicrobial activity against methicillin-resistant Staphylococcus aureus clinical isolate 227 by broth dilution method
Staphylococcus aureus [30] = assay: Antimicrobial activity against methicillin-resistant Staphylococcus aureus clinical isolate 231 by broth dilution method
Staphylococcus aureus [31] = assay: Antimicrobial activity against methicillin-resistant Staphylococcus aureus clinical isolate 225 by broth dilution method
Staphylococcus aureus [32] = assay: Antimicrobial activity against methicillin-resistant Staphylococcus aureus clinical isolate 215 by broth dilution method
Staphylococcus aureus [33] = assay: Antimicrobial activity against methicillin-resistant Staphylococcus aureus clinical isolate 218 by broth dilution method
Staphylococcus aureus [34] = assay: Antimicrobial activity against methicillin-resistant Staphylococcus aureus clinical isolate 212 by broth dilution method
Staphylococcus aureus [35] = assay: Antimicrobial activity against methicillin-resistant Staphylococcus aureus clinical isolate 207 by broth dilution method
Staphylococcus aureus [36] = assay: Antimicrobial activity against methicillin-resistant Staphylococcus aureus clinical isolate 205 by broth dilution method
Staphylococcus aureus [37] = assay: Antimicrobial activity against methicillin-resistant Staphylococcus aureus clinical isolate 195 by broth dilution method
Staphylococcus aureus [38] = assay: Antimicrobial activity against methicillin-resistant Staphylococcus aureus clinical isolate 178 by broth dilution method
Staphylococcus aureus [39] = assay: Antimicrobial activity against methicillin-resistant Staphylococcus aureus clinical isolate 176 by broth dilution method
Pseudomonas aeruginosa = assay: Antimicrobial activity against Pseudomonas aeruginosa ATCC 27853 by broth dilution method
Escherichia coli = assay: Antimicrobial activity against Escherichia coli ATCC 11229 by broth dilution method; settings: Escherichia coli, ATCC 11229
Staphylococcus aureus [40] = assay: Bactericidal activity against methicillin-resistant Staphylococcus aureus clinical isolate 225 after 24 hrs; settings: isolate 225, 24 h; outline: as §1
Staphylococcus aureus [41] = assay: Bactericidal activity against methicillin-resistant Staphylococcus aureus clinical isolate 218 after 24 hrs; settings: isolate 218, 24 h; outline: as §1
Staphylococcus aureus [42] = assay: Antimicrobial activity against methicillin-resistant Staphylococcus aureus clinical isolate assessed as resistant isolates by broth dilution method
Staphylococcus aureus [43] = assay: Antimicrobial activity against methicillin-resistant Staphylococcus aureus clinical isolate assessed as susceptible isolates by broth dilution method

## CCCCCCCCCCCCOc1ccc(CNC(CO)(CO)CO)cc1.Cl
[1]
  -logMIC: 4.73
  MIC: 8 µg/mL
Staphylococcus aureus [2]
  MIC: 8 µg/mL
Staphylococcus aureus [3]
  MBC: 8 µg/mL
Staphylococcus aureus [4]
  MBC: 4 µg/mL
Staphylococcus aureus [5]
  MBC: 16 µg/mL
Staphylococcus aureus [6]
  MBC: 16 µg/mL
Staphylococcus aureus [7]
  MBC: 16 µg/mL
Staphylococcus aureus [8]
  MBC: 4 µg/mL
Staphylococcus aureus [9]
  MBC: 4 µg/mL
Staphylococcus aureus [10]
  MBC: 8 µg/mL
Staphylococcus aureus [11]
  MBC: 32 µg/mL
Staphylococcus aureus [12]
  MBC: 16 µg/mL
Staphylococcus aureus [13]
  MBC: 4 µg/mL
Staphylococcus aureus [14]
  MBC: 128 µg/mL
Staphylococcus aureus [15]
  MBC: 128 µg/mL
[16]
  MBC: 8 µg/mL
Staphylococcus aureus [17]
  MBC: 8 µg/mL
Candida parapsilosis
  MIC: 4 µg/mL
Nakaseomyces glabratus
  MIC: 2 µg/mL
Candida albicans
  MIC: 4 µg/mL
Candida tropicalis
  MIC: 8 µg/mL
Staphylococcus aureus [18]
  -logMIC: 4.842
Staphylococcus aureus [18]; Staphylococcus aureus
  MIC50: 4 µg/mL
  MIC90: 8 µg/mL
Staphylococcus aureus [19]
  MIC: 4 µg/mL
Staphylococcus aureus [20]
  MIC: 4 µg/mL
Staphylococcus aureus [21]
  MIC: 16 µg/mL
Staphylococcus aureus [22]
  MIC: 4 µg/mL
Staphylococcus aureus [23]
  MIC: 4 µg/mL
Staphylococcus aureus [24]
  MIC: 4 µg/mL
Staphylococcus aureus [25]
  MIC: 4 µg/mL
Staphylococcus aureus [26]
  MIC: 4 µg/mL
Staphylococcus aureus [27]
  MIC: 4 µg/mL
Staphylococcus aureus [28]
  MIC: 8 µg/mL
Staphylococcus aureus [29]
  MIC: 4 µg/mL
Staphylococcus aureus [30]
  MIC: 4 µg/mL
Staphylococcus aureus [31]
  MIC: 8 µg/mL
Staphylococcus aureus [32]
  MIC: 8 µg/mL
Staphylococcus aureus [33]
  MIC: 4 µg/mL
Staphylococcus aureus [34]
  MIC: 8 µg/mL
Staphylococcus aureus [35]
  MIC: 4 µg/mL
Staphylococcus aureus [36]
  MIC: 8 µg/mL
Staphylococcus aureus [37]
  MIC: 8 µg/mL
Staphylococcus aureus [38]
  MIC: 8 µg/mL
Staphylococcus aureus [39]
  MIC: 8 µg/mL
Pseudomonas aeruginosa
  MIC: > 256 µg/mL
Escherichia coli
  MIC: > 256 µg/mL

## O=C(N[C@H](CO)[C@H](O)c1ccc([N+](=O)[O-])cc1)C(Cl)Cl [CHLORAMPHENICOL]
[1]
  MIC: 32 µg/mL (≈ 99 µM)
Staphylococcus aureus [3]
  MBC: 64 µg/mL (≈ 198 µM)
Staphylococcus aureus [4]
  MBC: 32 µg/mL (≈ 99 µM)
Staphylococcus aureus [5]
  MBC: 8 µg/mL (≈ 24.8 µM)
Staphylococcus aureus [6]
  MBC: 8 µg/mL (≈ 24.8 µM)
Staphylococcus aureus [7]
  MBC: 8 µg/mL (≈ 24.8 µM)
Staphylococcus aureus [8]
  MBC: 16 µg/mL (≈ 49.5 µM)
Staphylococcus aureus [9]
  MBC: 16 µg/mL (≈ 49.5 µM)
Staphylococcus aureus [10]
  MBC: 32 µg/mL (≈ 99 µM)
Staphylococcus aureus [11]
  MBC: 32 µg/mL (≈ 99 µM)
Staphylococcus aureus [12]
  MBC: 16 µg/mL (≈ 49.5 µM)
Staphylococcus aureus [13]
  MBC: 16 µg/mL (≈ 49.5 µM)
Staphylococcus aureus [40]
  MBC: 512 µg/mL (≈ 1580 µM)
Staphylococcus aureus [41]
  MBC: 128 µg/mL (≈ 396 µM)
Staphylococcus aureus [14]
  MBC: 128 µg/mL (≈ 396 µM)
[16]
  MBC: 128 µg/mL (≈ 396 µM)
Staphylococcus aureus [42]
  Activity: 56.3%
Staphylococcus aureus [43]
  Activity: 43.7%
Staphylococcus aureus [18]; Staphylococcus aureus
  MIC90: 32 µg/mL (≈ 99 µM)
Staphylococcus aureus [19]
  MIC: 8 µg/mL (≈ 24.8 µM)
Staphylococcus aureus [20]
  MIC: 4 µg/mL (≈ 12.4 µM)
Staphylococcus aureus [21]
  MIC: 8 µg/mL (≈ 24.8 µM)
Staphylococcus aureus [22]
  MIC: 128 µg/mL (≈ 396 µM)
Staphylococcus aureus [23]
  MIC: 32 µg/mL (≈ 99 µM)
Staphylococcus aureus [24]
  MIC: 4 µg/mL (≈ 12.4 µM)
Staphylococcus aureus [25]
  MIC: 32 µg/mL (≈ 99 µM)
Staphylococcus aureus [26]
  MIC: 64 µg/mL (≈ 198 µM)
Staphylococcus aureus [27]
  MIC: 64 µg/mL (≈ 198 µM)
Staphylococcus aureus [28]
  MIC: 64 µg/mL (≈ 198 µM)
Staphylococcus aureus [29]
  MIC: 64 µg/mL (≈ 198 µM)
Staphylococcus aureus [30]
  MIC: 64 µg/mL (≈ 198 µM)
Staphylococcus aureus [31]
  MIC: 8 µg/mL (≈ 24.8 µM)
Staphylococcus aureus [32]
  MIC: 64 µg/mL (≈ 198 µM)
Staphylococcus aureus [33]
  MIC: 64 µg/mL (≈ 198 µM)
Staphylococcus aureus [34]
  MIC: 8 µg/mL (≈ 24.8 µM)
Staphylococcus aureus [35]
  MIC: 4 µg/mL (≈ 12.4 µM)
Staphylococcus aureus [36]
  MIC: 8 µg/mL (≈ 24.8 µM)
Staphylococcus aureus [37]
  MIC: 4 µg/mL (≈ 12.4 µM)
Staphylococcus aureus [38]
  MIC: 4 µg/mL (≈ 12.4 µM)
Staphylococcus aureus [39]
  MIC: 64 µg/mL (≈ 198 µM)
Pseudomonas aeruginosa
  MIC: 32 µg/mL (≈ 99 µM)
